# Laboratory results taken from ChEMBL document CHEMBL1921722, “In vitro and in vivo evaluation of select kahalalide F analogs with antitumor and antifungal activities” (Bioorg Med Chem, 2011).
# The source made the active and inactive calls. The calls are words filed in the database; no cut-off is given here.
# Key:
# MCF7 [1] = assay: Cytotoxicity against human MCF7 cells assessed as cell growth at 8 uM by sulforhodamine B assay relative to control; assay type: functional; conditions: read-out: Activity
# A549 = assay: Cytotoxicity against human A549 cells assessed as cell growth at 80 nM by sulforhodamine B assay relative to control; assay type: functional; conditions: read-out: Activity
# Outline: (§1)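 Run at NCI in the DTP 60-cell-line human tumor panel by standard procedure. Compounds were first screened at a single concentration, then tested at five tenfold-spaced concentrations. GI50 is the concentration reducing treated-cell growth to half that of untreated controls; TGI is the concentration completely halting growth.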
# HOP-92 = assay: Cytotoxicity against human HOP92 cells assessed as cell growth at 80 nM by sulforhodamine B assay relative to control; assay type: functional; conditions: read-out: Activity
# MDA-MB-231 [2] = assay: Cytotoxicity against human MDA-MB-231 cells assessed as cell growth at 8 nM by sulforhodamine B assay relative to control; assay type: functional; conditions: read-out: Activity
# MCF7 [3] = assay: Cytotoxicity against human MCF7 cells by sulforhodamine B assay; assay type: functional
# OVCAR-5 = assay: Cytotoxicity against human OVCAR5 cells by sulforhodamine B assay; assay type: functional
# Outline: (§2)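 NCI Developmental Therapeutics Program 60-cell-line human tumor panel screen, run at NCI. A single-concentration pre-screen was followed by a five-concentration dose-response in 10-fold steps. GI50 is the concentration that reduces growth of treated cells to half that of untreated control cells. TGI is the concentration that completely halts growth.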
# Malme-3M [4] = assay: Cytotoxicity against human MALME-3M cells assessed as cell growth at 8 uM by sulforhodamine B assay relative to control; assay type: functional; conditions: read-out: Activity
# HT-29 = assay: Cytotoxicity against human HT-29 cells assessed as cell growth at 80 uM by sulforhodamine B assay relative to control; assay type: functional; conditions: read-out: Activity
# HCT-15 = assay: Cytotoxicity against human HCT15 cells assessed as cell growth at 800 nM by sulforhodamine B assay relative to control; assay type: functional; conditions: read-out: Activity
# UACC-62 [5] = assay: Cytotoxicity against human UACC62 cells assessed as cell growth at 8 uM by sulforhodamine B assay relative to control; assay type: functional; conditions: read-out: Activity
# K562 [6] = assay: Cytotoxicity against human K562 cells assessed as cell growth at 8 nM by sulforhodamine B assay relative to control; assay type: functional; conditions: read-out: Activity
# EKVX = assay: Cytotoxicity against human EKVX cells assessed as cell growth at 8 nM by sulforhodamine B assay relative to control; assay type: functional; conditions: read-out: Activity
# SK-MEL-2 = assay: Cytotoxicity against human SK-MEL-2 cells by sulforhodamine B assay; assay type: functional; outline: as §2
# Staphylococcus aureus = assay: Antimicrobial activity against methicillin-resistant Staphylococcus aureus ATCC 43300 by CLSI method; assay type: functional, organism-based
# T47D [7] = assay: Cytotoxicity against human T47D cells by sulforhodamine B assay; assay type: functional; outline: as §2
# HL-60(TB) = assay: Cytotoxicity against human HL-60(TB) cells assessed as cell growth at 8 uM by sulforhodamine B assay relative to control; assay type: functional; conditions: read-out: Activity
# HCT-116 [8] = assay: Cytotoxicity against human HCT116 cells assessed as cell growth at 800 nM by sulforhodamine B assay relative to control; assay type: functional; conditions: read-out: Activity
# SNB-19 [9] = assay: Cytotoxicity against human SNB19 cells assessed as cell growth at 8 uM by sulforhodamine B assay relative to control; assay type: functional; conditions: read-out: Activity
# K562 [10] = assay: Cytotoxicity against human K562 cells by sulforhodamine B assay; assay type: functional; outline: as §2
# MDA-MB-231 [11] = assay: Cytotoxicity against human MDA-MB-231 cells by sulforhodamine B assay; assay type: functional; outline: as §2
# NCI-H322M = assay: Cytotoxicity against human NCI-H322M cells assessed as cell growth at 80 nM by sulforhodamine B assay relative to control; assay type: functional; conditions: read-out: Activity
# MCF7 [12] = assay: Cytotoxicity against human MCF7 cells assessed as cell growth at 800 nM by sulforhodamine B assay relative to control; assay type: functional; conditions: read-out: Activity
# BT-549 [13] = assay: Cytotoxicity against human BT549 cells assessed as cell growth at 8 nM by sulforhodamine B assay relative to control; assay type: functional; conditions: read-out: Activity; outline: as §1
# UACC-62 [14] = assay: Cytotoxicity against human UACC62 cells assessed as cell growth at 80 uM by sulforhodamine B assay relative to control; assay type: functional; conditions: read-out: Activity
# T47D [15] = assay: Cytotoxicity against human T47D cells assessed as cell growth at 8 uM by sulforhodamine B assay relative to control; assay type: functional; conditions: read-out: Activity
# NCI-H23 = assay: Cytotoxicity against human NCI-H23 cells assessed as cell growth at 8 uM by sulforhodamine B assay relative to control; assay type: functional; conditions: read-out: Activity
# SN12C [16] = assay: Cytotoxicity against human SN12C cells assessed as cell growth at 8 uM by sulforhodamine B assay relative to control; assay type: functional; conditions: read-out: Activity
# HCT-116 [17] = assay: Cytotoxicity against human HCT116 cells assessed as cell growth at 80 nM by sulforhodamine B assay relative to control; assay type: functional; conditions: read-out: Activity
# Mus musculus = assay: Acute toxicity in athymic nude mouse assessed as mortality at 12.5 mg/kg, […]; assay type: organism-based; parameters: dose 12.5 mg/kg, route intraperitoneal; conditions: in vivo, ip, 576 h
# BT-549 [18] = assay: Cytotoxicity against human BT549 cells assessed as cell growth at 80 uM by sulforhodamine B assay relative to control; assay type: functional; conditions: read-out: Activity; outline: as §1
# HCT-116 [19] = assay: Cytotoxicity against human HCT116 cells assessed as cell growth at 8 nM by sulforhodamine B assay relative to control; assay type: functional; conditions: read-out: Activity
# UACC-257 [20] = assay: Cytotoxicity against human UACC257 cells assessed as cell growth at 80 uM by sulforhodamine B assay relative to control; assay type: functional; conditions: read-out: Activity
# UACC-257 [21] = assay: Cytotoxicity against human UACC257 cells by sulforhodamine B assay; assay type: functional; outline: as §2
# U-251 = assay: Cytotoxicity against human U251 cells assessed as cell growth at 800 nM by sulforhodamine B assay relative to control; assay type: functional; conditions: read-out: Activity
# DU-145 = assay: Cytotoxicity against human DU145 cells assessed as cell growth at 8 uM by sulforhodamine B assay relative to control; assay type: functional; conditions: read-out: Activity; outline: as §1
# IGROV-1 = assay: Cytotoxicity against human IGROV1 cells assessed as cell growth at 80 nM by sulforhodamine B assay relative to control; assay type: functional; conditions: read-out: Activity
# MOLT-4 = assay: Cytotoxicity against human MOLT4 cells assessed as cell growth at 8 nM by sulforhodamine B assay relative to control; assay type: functional; conditions: read-out: Activity
# SK-MEL-5 = assay: Cytotoxicity against human SK-MEL-5 cells assessed as cell growth at 80 uM by sulforhodamine B assay relative to control; assay type: functional; conditions: read-out: Activity
# SN12C [22] = assay: Cytotoxicity against human SN12C cells assessed as cell growth at 800 nM by sulforhodamine B assay relative to control; assay type: functional; conditions: read-out: Activity
# NCI-H522 = assay: Cytotoxicity against human NCI-H522 cells assessed as cell growth at 80 uM by sulforhodamine B assay relative to control; assay type: functional; conditions: read-out: Activity
# Malme-3M [23] = assay: Cytotoxicity against human MALME-3M cells assessed as cell growth at 80 nM by sulforhodamine B assay relative to control; assay type: functional; conditions: read-out: Activity
# SNB-19 [24] = assay: Cytotoxicity against human SNB19 cells assessed as cell growth at 80 uM by sulforhodamine B assay relative to control; assay type: functional; conditions: read-out: Activity
smiles,measurement,setting,value
C/C=C1\NC(=O)[C@H](Cc2ccccc2)NC(=O)[C@@H](C(C)C)NC(=O)[C@@H]([C@@H](C)CC)NC(=O)[C@H](NC(=O)[C@H](NC(=O)[C@H](CCCNCc2ccc(N3CCOCC3)cc2)NC(=O)[C@H]2CCCN2C(=O)[C@H](NC(=O)[C@@H](NC(=O)[C@@H](NC(=O)[C@H](NC(=O)CCCC(C)C)C(C)C)[C@@H](C)O)C(C)C)C(C)C)[C@@H](C)CC)[C@@H](C)OC(=O)[C@H](C(C)C)NC1=O,growth at 8 µM,MCF7 [1],-53%
same,growth at 0.08 µM,A549,102%
same,growth at 0.08 µM,HOP-92,96%
same,growth at 0.008 µM,MDA-MB-231 [2],95%
same,GI50,MCF7 [3],1.45 µM
same,GI50,OVCAR-5,0.933 µM
same,TGI,OVCAR-5; read-out: pTGI (converted),2.19 µM
same,growth at 8 µM,Malme-3M [4],-71%
same,growth at 80 µM,HT-29,8%
same,growth at 0.8 µM,HCT-15,3%
same,growth at 8 µM,UACC-62 [5],-100%
same,growth at 0.008 µM,K562 [6],103%
same,growth at 0.008 µM,EKVX,102%
same,GI50,SK-MEL-2,1.51 µM
same,TGI,SK-MEL-2; read-out: pTGI (converted),2.88 µM
same,Activity,Staphylococcus aureus,inactive
same,GI50,T47D [7]; read-out: GI50,0.167 µM
same,TGI,T47D [7]; read-out: TGI,0.466 µM
same,GI50,T47D [7]; read-out: pGI50 (converted),0.166 µM
same,TGI,T47D [7]; read-out: pTGI (converted),0.468 µM
same,growth at 8 µM,HL-60(TB),-17%
same,growth at 0.8 µM,HCT-116 [8],104%
same,growth at 8 µM,SNB-19 [9],-70%
same,GI50,K562 [10],4.79 µM
same,CC50,K562 [10]; read-out: pLC50 (the source's name) (converted),> 75.9 µM
same,TGI,K562 [10]; read-out: pTGI (converted),22.9 µM
same,GI50,MDA-MB-231 [11],2.63 µM
same,LC50,MDA-MB-231 [11],> 75.9 µM
same,TGI,MDA-MB-231 [11]; read-out: pTGI (converted),15.5 µM
same,growth at 0.08 µM,NCI-H322M,92%
same,growth at 0.8 µM,MCF7 [12],91%
same,growth at 0.008 µM,BT-549 [13],106%
same,growth at 80 µM,UACC-62 [14],-81%
same,growth at 8 µM,T47D [15],-63%
same,growth at 8 µM,NCI-H23,-63%
same,growth at 8 µM,SN12C [16],-47%
same,growth at 0.08 µM,HCT-116 [17],100%
same,Activity,Mus musculus,Non-toxic
same,growth at 80 µM,BT-549 [18],-49%
same,growth at 0.008 µM,HCT-116 [19],102%
same,growth at 80 µM,UACC-257 [20],-28%
same,GI50,UACC-257 [21]; read-out: GI50,1.34 µM
same,TGI,UACC-257 [21]; read-out: TGI,2.65 µM
same,GI50,UACC-257 [21]; read-out: pGI50 (converted),1.35 µM
same,TGI,UACC-257 [21]; read-out: pTGI (converted),2.63 µM
same,growth at 0.8 µM,U-251,72%
same,growth at 8 µM,DU-145,-96%
same,growth at 0.08 µM,IGROV-1,106%
same,growth at 0.008 µM,MOLT-4,103%
same,growth at 80 µM,SK-MEL-5,-56%
same,growth at 0.8 µM,SN12C [22],86%
same,growth at 80 µM,NCI-H522,-22%
same,growth at 0.08 µM,Malme-3M [23],112%
same,growth at 80 µM,SNB-19 [24],-5%
